The list is not random: actives were taken first. Their share in the collection is about 4.2%.
TAAR1 ag: human TAAR1 agonism; CHO RD-HGA16 TAAR1, Fluo-8 calcium fluorescence; vehicle wells 0%, saturating PEA agonist 100%; activation, % at 3 µM; actives 0.99% (n = 360,000); AID 624467;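 active = activation above the mean activation of all test compounds in the run plus 3 SD, cut at about 38% in these data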
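System: CHO-derived RD-HGA16 cells with stable Gα16 and human TAAR1 / Times: 17-24 h plating, Fluo-8 75 min 37 °C, 30 min RT / Technique: calcium-sensitive Fluo-8 signal, excitation 470-495, emission 515-575 nm / Measure: % activation relative to PEA EC100 response / Benchmarks: DMSO and PEA EC100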
TAAR1 antagonist: antagonists of human TAAR1. Q96RJ0. CHO RD-HGA16 TAAR1, Fluo-8 calcium fluorescence, antagonist. inhibition, % at 3 µM. actives 1.5% (n = 360,000). AID 624466;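 active = inhibition above a per-plate cutoff, the mean inhibition of test compounds on that plate plus 3 SD, cut at about 49% in these data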;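 note: 0% = DMSO plus EC80 beta-PEA response and 100% = DMSO alone without agonist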
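test system = CHO RD-HGA16 cells bearing hTAAR1 | replication = singlicate | controls = DMSO-only wells and EC80 β-PEA-stimulated wells | reagent = EC80 β-phenethylamine stimulus | read-out basis = percent inhibition of PEA-evoked calcium signal, max/basal emission ratio | schedule = seeding 17-24 h prior, 75-min 37 °C, 30-min RT dye loading | signal = kinetic Fluo-8 calcium fluorescence measurement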
OX1R antag-1: antagonists of human orexin 1 receptor. actives 0.43% (n = 330,000). inhibition, % at 5 µM. CHO/OX1R cells, Fluo-8 calcium fluorescence, orexin A. AID 434989. O43613;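 active = inhibition above its plate's threshold, mean inhibition of all tested compounds on the plate plus 3 SD, cut at about 37% in these data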;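 note: 0% = orexin A challenge wells and 100% = SB-334867-A antagonist wells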
Target sequence (O43613 whole entry, looked up): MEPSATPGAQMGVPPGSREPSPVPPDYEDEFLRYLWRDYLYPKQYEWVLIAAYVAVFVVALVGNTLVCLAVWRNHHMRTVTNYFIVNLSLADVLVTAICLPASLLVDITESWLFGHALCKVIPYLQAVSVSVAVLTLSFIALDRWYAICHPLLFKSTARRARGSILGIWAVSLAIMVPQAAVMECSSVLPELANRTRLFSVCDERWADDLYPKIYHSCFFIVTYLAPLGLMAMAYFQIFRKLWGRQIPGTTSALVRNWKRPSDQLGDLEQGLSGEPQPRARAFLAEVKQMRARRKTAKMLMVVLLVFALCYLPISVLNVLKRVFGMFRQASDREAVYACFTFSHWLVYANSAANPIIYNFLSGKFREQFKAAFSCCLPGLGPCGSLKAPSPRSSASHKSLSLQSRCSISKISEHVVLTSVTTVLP
GalR3 antag: human GalR3 antagonism. HEK293 GalR3-CNG cAMP membrane potential fluorescence; galR3 body fused to GalR1 C-terminus. O60755. AID 651719. actives 0.44% (n = 360,000). inhibition, % at 3 µM;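 active = inhibition above the screen-wide average plus 3 SD, cut at about 13% in these data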;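 note: forskolin and galanin both at EC90 stimulate the cells; cAMP rise reported by CNG channel membrane potential dye signal; 0% = forskolin plus galanin with DMSO and 100% = forskolin alone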
CHO parental Ca: signal in parental CHO cells, OX1R antagonist counter-screen; parental CHO-K1, ATP-induced calcium, Fluo-8 fluorescence; inhibition, % at 5.6 µM; actives 0.63% (n = 330,000);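 active = inhibition above that plate's mean sample inhibition plus 3 SD, cut at about 26% in these data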;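 note: 0% = ATP-challenged DMSO wells and 100% = DMSO wells without ATP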
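Material: parental CHO cells / Compound: single nominal dose of 5.6 µM per compound / Signal: Fluo-8 fluorescence / Replicates: singlicate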
OX1R antag-2: blocks the human orexin 1 receptor; inhibition, % at 6.6 µM; OX1R-expressing cells, FRET antagonist read-out; actives 1.8% (n = 330,000); O43613; AID 485270; in the data active = inhibition mostly above about 38%, no sharp cut-off; inactive = mostly below about 40%;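 note: 0% = agonist challenge alone and 100% = reference antagonist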
* marks the source's active call; other numbers are inactive results; . = no result given.

SMILES	TAAR1 ag	TAAR1 antagonist	OX1R antag-1	GalR3 antag	CHO parental Ca	OX1R antag-2
CCOC(=O)C(=O)Nc1ccccc1C(=O)Nc1ccc(OC)cc1	4.8	-20.1	-16.7	-6.6	-0.8	3.0
Cc1nc2ccc(NC(=O)c3ccc(Cl)c(S(=O)(=O)N(C)c4ccccc4)c3)cc2s1	13.2	51.3*	27.5	-2.5	41.5*	49.9
O=C(CSCC(=O)Nc1nc(-c2ccc3c(c2)OCO3)cs1)Nc1nccs1	15.9	54.1*	-5.7	.	23.8	5.7
CCN(C(=O)C1CCN(c2nc(-c3ccc(OC)cc3)no2)CC1)c1ccc(OC)cc1	-1.9	-14.2	-3.2	.	35.7*	19.3
O=C(NCc1ccccc1)C(Cc1ccccc1)NS(=O)(=O)c1cccc2nsnc12 (stereo unspecified)	0.9	6.2	-10.2	-1.9	-16.9	23.6
c1cncc(-c2nc3ccccc3o2)c1	1.5	-10.9	-10.5	-0.9	-9.8	9.8
CCOc1ccccc1N1CC(C(=O)Nc2nccs2)CC1=O (stereo unspecified)	14.2	-7.8	-15.9	-1.0	2.8	15.1
CC(=O)OC(C(=O)NC1CCCCC1)c1ccccc1Cl (stereo unspecified)	0.3	0.9	-16.5	7.3	-13.5	8.8
CNC(=O)c1c(NC(=O)c2cccc(C)c2)sc2c1CCC2	3.0	-16.1	-18.0	-2.2	-20.1	44.2*
O=C(O)/C=C\c1cn(-c2ccccc2)nc1-c1cc2ccccc2o1	0.9	0.6	15.4	-6.8	10.3	76.4*
Nc1nc2ccccc2n1/N=C/c1cccnc1	2.0	-9.9	-12.1	-4.4	-3.0	40.0
Cc1cc(C)c2c(CN3CCCCCCC3)cc(=O)oc2c1	-1.2	-16.0	.	-3.3	.	.
CC(C)(C)c1cc[n+](C2=C([O-])c3ccccc3C(=O)/C2=N\S(=O)(=O)c2ccccc2)cc1	1.5	15.0	-21.5	5.1	-11.4	67.2*
OC(CNC1CCCc2ccccc21)COc1c(Cl)cccc1Cl (stereo unspecified)	69.0*	9.6	-37.0	-8.1	-18.4	19.9
COc1ccc(NC(=O)c2cc(-c3ccccn3)nc3ccccc23)c(OC)c1	13.8	54.4*	-15.5	-3.1	-20.6	6.7
O=[N+]([O-])c1ccc(-c2cnc(NO)nc2)cc1	1.5	-10.6	-4.8	-4.9	-6.0	47.0
COc1ccc(C(=O)C2CCN(C(=S)NCC3CCCO3)CC2)cc1 (stereo unspecified)	4.5	4.9	-2.5	-6.5	-17.2	19.6
CCN(CC)C(=O)CSc1nc(Cc2ccccc2)nc2ccccc12	2.7	-7.2	.	-6.3	.	.
CCc1ccc(NC(=O)CSc2nc(N)c(NC(=O)c3ccc(F)c(F)c3)c(=O)[nH]2)cc1	0.4	-20.8	-2.5	2.1	-7.4	1.7
CC(C)CN(C(=O)CSc1nc2ccccc2o1)c1c(N)n(Cc2ccccc2)c(=O)[nH]c1=O	0.0	-2.9	0.9	-4.2	-21.0	30.6*
COc1ccc(C(OC(=O)c2c(C)noc2C)C(=O)NC2CCCC2)cc1 (stereo unspecified)	11.5	-3.0	-16.5	-5.5	-6.6	12.7
COc1ccc(NC(=O)c2cc(-c3ccc(C)c(C)c3O)n[nH]2)cc1Cl	5.2	28.6	0.2	-12.8	24.3	50.0*
Cn1cnnc1SCC(=O)Nc1ncc([N+](=O)[O-])s1	1.5	-7.2	-5.3	3.8	6.4	35.4*
COc1ccccc1NC(=O)C1CCCN1S(=O)(=O)c1cccc2nsnc12 (stereo unspecified)	.	.	20.0	.	-11.6	76.1*
Nc1nonc1-n1nnc(C(=O)N/N=C/c2ccccn2)c1CNc1ccccc1	16.2	11.1	0.5	-0.1	-21.4	49.6*
COc1ccc(OC)c(NC(=O)C2CCN(S(=O)(=O)c3ccc4c(c3)CC(C)N4C(C)=O)CC2)c1 (stereo unspecified)	1.1	-24.9	-0.4	-0.7	-19.1	11.5
CCOC(=O)N1CCN(CCC(=O)c2ccc(Cl)cc2)CC1	37.5*	-6.0	-5.8	-1.4	-9.2	38.2

Assay outcomes (PubChem BioAssay)
